These results are taken from ChEMBL document CHEMBL4190262, “Tuning of β-glucosidase and α-galactosidase inhibition by generation and in situ screening of a library of pyrrolidine-triazole hybrid molecules” (Eur J Med Chem, 2017).

The target in assay [1] is Alpha-galactosidase (Coffea arabica) (UniProt Q42656). The experiment in a line: Inhibition of coffee beans alpha-galactosidase at 50 uM using p-nitrophenyl glycopyranoside preincubated for 5 mins followed by substrate addition measured after 20 mins by visible absorption spectroscopic method relative to control. The method, boiled down:
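Crude triazoles from in situ CuAAC (ascorbate/CuSO4, 24 h rt, water-diluted) were screened at 50 μM per well, assuming full conversion. Enzyme was coffee bean α-galactosidase at pH 6, 37 °C, with p-nitrophenyl glycoside substrate and 405 nm read-out. Blanks of CuSO4, ascorbate and each alkyne were run.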

For the next assay, the target named is T1, Beta-galactosidase (Bos taurus, UniProt Q58D55).
T1 sequence (Q58D55 whole entry): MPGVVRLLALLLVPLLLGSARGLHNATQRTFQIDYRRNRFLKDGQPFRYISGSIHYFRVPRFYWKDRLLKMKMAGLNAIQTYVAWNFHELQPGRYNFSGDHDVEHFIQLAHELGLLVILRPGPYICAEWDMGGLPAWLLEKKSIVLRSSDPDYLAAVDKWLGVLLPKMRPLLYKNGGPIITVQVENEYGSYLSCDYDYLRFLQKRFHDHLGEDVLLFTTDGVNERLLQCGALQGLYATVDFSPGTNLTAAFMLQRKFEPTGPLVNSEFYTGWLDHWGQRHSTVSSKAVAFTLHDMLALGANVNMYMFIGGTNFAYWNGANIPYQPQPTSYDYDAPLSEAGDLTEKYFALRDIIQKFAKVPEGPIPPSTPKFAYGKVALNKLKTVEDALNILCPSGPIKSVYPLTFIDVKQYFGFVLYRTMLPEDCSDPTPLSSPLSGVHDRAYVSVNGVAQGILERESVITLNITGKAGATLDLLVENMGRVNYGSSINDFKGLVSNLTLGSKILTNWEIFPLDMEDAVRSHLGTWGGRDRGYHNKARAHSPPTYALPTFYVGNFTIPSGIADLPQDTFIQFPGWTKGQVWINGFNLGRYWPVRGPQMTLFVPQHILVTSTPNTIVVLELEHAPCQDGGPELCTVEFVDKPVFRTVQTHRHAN
The experiment in a line: Inhibition of bovine liver beta-galactosidase using p-nitrophenyl glycopyranoside preincubated for 5 mins followed by substrate addition measured after 20 mins by visible absorption spectroscopic method. The procedure, abridged: (§1)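 IC50 determined only for compounds giving ≥80% inhibition at 1 mM, read from plots of % inhibition versus inhibitor concentration. p-Nitrophenyl glycopyranoside substrate (10 mM solution) at the enzyme's optimal pH, with 0.01–0.5 units/mL enzyme. 5 min rt preincubation with enzyme, then 20 min at 37 °C. Borate stop (pH 9.8), absorbance at 405 nm. Duplicates averaged.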

The target of another assay is Alpha-galactosidase (Coffea arabica, UniProt Q42656). The experiment in a line: Inhibition of coffee beans alpha-galactosidase using p-nitrophenyl glycopyranoside preincubated for 5 mins followed by substrate addition measured after 20 mins by visible absorption spectroscopic method. The procedure, abridged:
as §1

The target in assay [2] is T2, Lysosomal acid glucosylceramidase (Homo sapiens, UniProt P04062).
T2 sequence (P04062 whole entry): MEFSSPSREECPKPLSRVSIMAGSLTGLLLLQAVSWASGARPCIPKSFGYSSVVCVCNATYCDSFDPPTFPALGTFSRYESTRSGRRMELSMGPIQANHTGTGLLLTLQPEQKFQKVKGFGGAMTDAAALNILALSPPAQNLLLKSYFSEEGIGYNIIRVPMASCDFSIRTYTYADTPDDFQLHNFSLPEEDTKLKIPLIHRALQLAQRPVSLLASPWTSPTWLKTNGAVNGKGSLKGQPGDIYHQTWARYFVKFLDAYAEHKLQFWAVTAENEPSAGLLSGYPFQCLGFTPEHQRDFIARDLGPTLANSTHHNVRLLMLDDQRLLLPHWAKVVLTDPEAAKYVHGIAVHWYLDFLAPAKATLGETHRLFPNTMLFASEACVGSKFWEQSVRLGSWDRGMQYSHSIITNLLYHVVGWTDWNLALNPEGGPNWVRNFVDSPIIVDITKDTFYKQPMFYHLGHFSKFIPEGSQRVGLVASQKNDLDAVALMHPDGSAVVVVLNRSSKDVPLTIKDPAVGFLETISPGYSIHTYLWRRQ
The experiment in a line: Inhibition of human lysosomal beta-glucocerebrosidase using 4-methylumbelliferyl-beta-D-glucopyranoside as substrate preincubated for 45 mins followed by substrate addition measured after 30 mins by fluorescence spectroscopic method. The method, boiled down:
(§2)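 Enzyme in 100 mM McIlvaine buffer pH 5.2 with 0.25% sodium taurocholate and 0.1% Triton X-100, with inhibitor. Preincubated at 0 °C for 45 min, then started with 3 mM 4-methylumbelliferyl glycoside substrate solution and incubated 30 min at 37 °C. Stopped with 400 mM glycine-NaOH pH 10.6. 4-Methylumbelliferone fluorescence read at ex 362/em 450 nm.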

For assay [3], the system named is Prunus dulcis. The experiment in a line: Inhibition of almond beta-glucosidase at 1 mM using p-nitrophenyl glycopyranoside preincubated for 5 mins followed by substrate addition measured after 20 mins by visible absorption spectroscopic method relative to control. The procedure, abridged:
(§3)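 Test compound at 1 mM in well. Mix: 0.01–0.5 units/mL enzyme plus 10 mM p-nitrophenyl glycopyranoside (aqueous solution), buffered to the enzyme's optimal pH. Enzyme and inhibitor preincubated 5 min at rt. Substrate then added and incubated 20 min at 37 °C. Stopped with sodium borate (pH 9.8). p-Nitrophenolate read at 405 nm. Duplicates averaged.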

The target of the next assay is T3, Alpha-galactosidase A (Homo sapiens, UniProt P06280).
T3 sequence (P06280 whole entry): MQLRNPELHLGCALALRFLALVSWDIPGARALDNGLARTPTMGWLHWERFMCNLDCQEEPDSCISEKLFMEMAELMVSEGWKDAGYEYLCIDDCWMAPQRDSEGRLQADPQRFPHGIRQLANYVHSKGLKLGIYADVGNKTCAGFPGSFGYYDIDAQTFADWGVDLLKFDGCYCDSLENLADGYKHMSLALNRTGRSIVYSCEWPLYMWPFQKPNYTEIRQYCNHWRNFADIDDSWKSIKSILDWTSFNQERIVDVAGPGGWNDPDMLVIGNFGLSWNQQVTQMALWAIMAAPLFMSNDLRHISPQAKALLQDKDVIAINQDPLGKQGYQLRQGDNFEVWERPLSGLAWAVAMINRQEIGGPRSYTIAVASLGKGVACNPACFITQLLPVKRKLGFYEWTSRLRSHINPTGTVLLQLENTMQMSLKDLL
The experiment in a line: Inhibition of human lysosomal alpha-galactosidase A using 4-methylumbelliferyl-alpha-D-galactopyranoside as substrate preincubated for 45 mins followed by substrate addition measured after 30 mins by fluorescence spectroscopic method. The procedure, abridged:
as §2

Assay [4] can be described thus: Inhibition of bovine liver beta-glucosidase using p-nitrophenyl glycopyranoside preincubated for 5 mins followed by substrate addition measured after 20 mins by visible absorption spectroscopic method. More on the design: species or system Bos taurus. The procedure, abridged: as §1
Assay [5] is described as follows: Selectivity ratio of IC50 for human lysosomal alpha-galactosidase A to IC50 for coffee beans alpha-galactosidase.
In assay [6] the target is T4, Alpha-galactosidase A (Homo sapiens) (UniProt P06280).
T4 sequence (whole entry): T3 sequence (P06280 whole entry)
Put plainly: Inhibition of human lysosomal alpha-galactosidase A at 1 mM using 4-methylumbelliferyl-alpha-D-galactopyranoside as substrate preincubated for 45 mins followed by substrate addition measured after 30 mins by fluorescence spectroscopic method relative to control. The procedure, abridged: as §2

The species entered for another assay is Bos taurus. Put plainly: Inhibition of bovine liver beta-glucosidase at 1 mM using p-nitrophenyl glycopyranoside preincubated for 5 mins followed by substrate addition measured after 20 mins by visible absorption spectroscopic method relative to control. The method, boiled down: as §3
The subject of assay [7] is Prunus dulcis. The experiment in a line: Inhibition of almond beta-glucosidase at 10 uM using p-nitrophenyl glycopyranoside preincubated for 5 mins followed by substrate addition measured after 20 mins by visible absorption spectroscopic method relative to control. The method, boiled down: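 Crude click-reaction products screened in situ. Azide (final 15 mM) was reacted with each alkyne using sodium ascorbate/CuSO4 in tBuOH–H2O for 24 h at rt, then diluted with water. Tested at 10 μM per well, assuming quantitative conversion, against almond β-glucosidase at pH 5, 37 °C. p-Nitrophenyl glycoside read-out at 405 nm.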

Assay [8] can be described thus: Inhibition of almond beta-glucosidase using p-nitrophenyl glycopyranoside preincubated for 5 mins followed by substrate addition measured after 20 mins by visible absorption spectroscopic method. The arrangement: species or system Prunus dulcis. The method, boiled down:
as §1

For assay [9], the target named is Alpha-galactosidase (Coffea arabica) (UniProt Q42656). The experiment in a line: Inhibition of coffee beans alpha-galactosidase at 1 mM using p-nitrophenyl glycopyranoside preincubated for 5 mins followed by substrate addition measured after 20 mins by visible absorption spectroscopic method relative to control. The method, boiled down:
as §3

Alpha-galactosidase (Coffea arabica), sequence (Q42656 16-378 limits assumed): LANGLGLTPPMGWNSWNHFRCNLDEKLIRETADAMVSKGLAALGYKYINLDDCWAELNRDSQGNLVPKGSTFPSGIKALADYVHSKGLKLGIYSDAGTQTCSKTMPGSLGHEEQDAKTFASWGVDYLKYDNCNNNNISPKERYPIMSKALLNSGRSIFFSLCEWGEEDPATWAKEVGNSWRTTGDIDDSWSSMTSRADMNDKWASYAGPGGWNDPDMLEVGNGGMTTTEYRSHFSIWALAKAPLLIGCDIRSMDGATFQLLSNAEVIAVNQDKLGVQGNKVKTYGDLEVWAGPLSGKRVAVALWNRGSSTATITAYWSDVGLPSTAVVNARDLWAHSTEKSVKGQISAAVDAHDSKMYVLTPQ
Alpha-galactosidase, sequence (Q42656 whole entry): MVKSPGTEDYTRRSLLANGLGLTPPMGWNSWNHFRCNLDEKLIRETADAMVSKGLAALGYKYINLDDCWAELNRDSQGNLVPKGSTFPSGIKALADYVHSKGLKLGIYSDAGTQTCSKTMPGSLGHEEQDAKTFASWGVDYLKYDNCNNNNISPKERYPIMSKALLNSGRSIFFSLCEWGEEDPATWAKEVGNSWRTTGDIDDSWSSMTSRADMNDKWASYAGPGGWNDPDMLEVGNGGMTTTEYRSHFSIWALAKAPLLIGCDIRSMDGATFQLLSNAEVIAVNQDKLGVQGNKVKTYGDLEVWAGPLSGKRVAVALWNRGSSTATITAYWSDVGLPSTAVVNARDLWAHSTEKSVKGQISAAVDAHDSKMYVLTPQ

With `OCc1ccc(-c2cn(C[C@H]3NC[C@@H](O)[C@H]3O)nn2)cc1`, the inhibition – broadly, the drop in the measured response relative to a control, in per cent – in assay [1] was 66%; with Prunus dulcis [3], less than 50%. The IC50 (usually the concentration that inhibits the measured activity by half) at Beta-galactosidase came out at 268 µM; on Alpha-galactosidase, 14 µM; in [2] it was 187 µM; at Alpha-galactosidase A it was 159 µM; in [4], 888 µM. Also, the Ratio IC50 in assay [5] worked out at 10.
For `C[Si](C)(C)Cc1cn(C[C@@H]2NC[C@@H](O)[C@H]2O)nn1`, the inhibition was less than 50% in assay [6], less than 50% in the assay filed under Bos taurus, 65% in the assay with Prunus dulcis [7] and less than 50% in assay [9]. In addition, the IC50 turned out to be 151 µM against Beta-galactosidase, 19 µM in [2] and 7 µM in [8].
For `COc1ccc(-c2cn(C[C@H]3NC[C@@H](O)[C@H]3O)nn2)cc1`, the inhibition in assay [1] was 67%; in the assay with Prunus dulcis [3], less than 50%. Besides, the IC50 on Beta-galactosidase was determined as 338 µM; against Alpha-galactosidase it was 13 µM; in assay [2], 31 µM; against Alpha-galactosidase A it was 185 µM; in assay [4], 887 µM. In addition, the Ratio IC50 in assay [5] was 10.
